Test results reported in publication PMC11339821 (ACS Omega, 2024).
Values joined by “and” are separate entries in the source; they are usually repeats but may differ in a detail not shown here. Identical values can stand only once.

Columns and labels:
Format in all cases: in vivo, Swiss albino mice
[1] = tested on: spatial memory of scopolamine-treated AD mice; assay: Morris water-maze test in scopolamine-treated mice; conditions: for spatial memory (probe test, fifth day): after platform removal, vs scopolamine group; for number of entries in the arm: intranasal 0.5 mg/kg bw; for time to find the hidden acrylic platform: intranasal 0.5 mg/kg bw (EGCG-AA-TRANS 0.25 mg/kg bw each)
How it was run: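 Mice (30 ± 5 g; n = 5/group) were dosed intranasally for 6 days with free or transferosome-loaded test compound at 0.5 mg/kg bw, or 0.25 mg/kg bw of each in the combination. On day 7, scopolamine 0.5 mg/kg bw was given 30 min before trials. Pool 160 cm wide, water 26 cm deep, 22 ± 1 °C; run over 5 days. Quadrant time, arm entries and platform latency recorded; one-way ANOVA with Newman–Keuls.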

[2] = Organ distribution and brain pharmacokinetic study; conditions: brain
NO levels = assay: NO; conditions: hippocampus tissue homogenate
How it was run: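 Hippocampus came from mice dosed intranasally for 6 days and challenged with scopolamine (n = 5). Tissue was homogenised in KCl buffer pH 8.0 with protease and phosphatase inhibitors, then spun at 10,000 g for 25 min at 4 °C. The 10% homogenate was mixed with ammonium chloride and Griess reagent, held 37 °C for 90 min, read at 540 nm. Sodium nitrite standards […]; nitrite in μM/mL; one-way ANOVA with Newman–Keuls.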

[3] = Swiss albino, mouse, inhaled or intranasal, 0.5 mg/kg

Molecule	spatial memory (probe test, fifth day) [1]	number of entries in the arm [1]	time to find the hidden acrylic platform [1] [s]	AUC(0-t) [2, 3] [ng·h/mL]	Cmax [2, 3] [ng/mL]	MRT last [2, 3] [h]	Tmax [2, 3] [h]	NO levels (NO levels)	Cmax ([2]; mice) [ng/mL]	MRT0–24 ([2]; mice)	Tmax ([2]; mice) [h]
O=C1O[C@H]([C@@H](O)CO)C(O)=C1O [AA, ascorbic acid]	improved spatial memory	15 times	38	1061 ± 0.654	855.03 ± 0.654	1.98 ± 0.121	2.12 ± 0.871	significant decrease in NO levels	–	–	–
CN1[C@@H]2C[C@@H](OC(=O)[C@H](CO)c3ccccc3)C[C@H]1[C@@H]1O[C@@H]12 [scopolamine, Scopolamine]	significantly reduced their spatial memory	about 12 times	84	–	–	–	–	significantly higher	–	–	–
Epigallocatechin-3-gallate [EGCG]	improved spatial memory	14 times	42	–	–	–	–	significant decrease in NO levels	0.78607 ± 0.000784	1.4 ± 0.985 h and 1.412 ± 0.985 h	1.101 ± 2.871
